Measured values pooled from the literature.
Compare with care: the assays were run in different laboratories.
Cell line: OVCAR-3
Observed: cell growth or viability

Structure (SMILES)	test	conditions	endpoint	result
CSc1ccc(/C=C2\C=C(CC(=O)NS(=O)(=O)C(F)(F)F)c3cc(F)ccc32)cc1	WST-1	48 h	EC50	~160 µM
COc1ccc(-c2ccc(-c3ccc(C(=N)N)nc3)s2)cc1	SRB		GI50	1.82 µM
CC/C(=C(\c1ccccc1)c1ccc(OCCN(C)C)cc1)c1ccccc1	ATP luminescence	72 h	EC90	42.9 µM
Cc1ccc(C)c(COc2cc(NC(=O)c3ccc4c(c3)OCO4)ccc2N(C)S(C)(=O)=O)c1	SRB	48 h	GI50	0.0396 µM
Cc1cc(C)n(C(=S)[S][Au][PH](CCCCCC[PH]([Au][S]C(=S)n2nc(C)cc2C)(c2ccccc2)c2ccccc2)(c2ccccc2)c2ccccc2)n1			GI50	0.648 µM
COc1cccc(Oc2ccccc2NC(=O)CNC(=O)c2cccc3ccccc23)c1	SRB	48 h	GI50	0.1 µM
COc1ccc(C(=O)/C=C/c2cccc(Cl)c2Cl)cc1S(N)(=O)=O	SRB	10 µM	inhibition	156%
CC(C)c1cc(-c2n[nH]c(=O)n2-c2ccc3c(ccn3C)c2)c(O)cc1O	imaging	24 h	IC50	0.279 µM
COc1cc(OC)c(/C=C/S(=O)(=O)Nc2ccc(OC)c(N)c2)c(OC)c1	trypan blue	96 h	IC50	0.004 µM
COc1ccc(-c2ccc(-c3ccc(C(=N)N)nc3)s2)cc1Cl	SRB		GI50	1.83 µM
COc1ccc(C(=O)/C=C/c2ccccc2Cl)cc1S(N)(=O)=O	SRB	10 µM	inhibition	9%
C[C@]12CC[C@@H]3c4ccc(O)cc4CC[C@H]3[C@@H]1CC[C@@H]2O	ATP luminescence	72 h	EC50	27.6 µM
CC(C)C(=O)Nc1ccc([N+](=O)[O-])c(C(F)(F)F)c1	CCK-8	48 h	IC50	34.1 µM
O=C1CCC2(Oc3cccc4cccc(c34)O2)c2c(O)ccc(O)c21	resazurin	72 h	IC50	> 25 µM
C[C@H]1O[C@@H](n2cc(F)c(=O)[nH]c2=O)[C@H](O)[C@@H]1O	CCK-8	48 h	IC50	> 50 µM
COc1ccc(C(=O)/C=C/c2cccnc2)cc1S(N)(=O)=O	SRB	48 h	GI50	10.2 µM
